Columns and labels:
[1] = Drug uptake in mouse right shoulder xenografted with human U87WT cells expressing human wild type c-KIT at 100 uCi, iv after 15 to 120 mins by PET analysis; type: ADME, organism-based; conditions: in vivo
Procedure, shortened: (§1)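 Nude mice carried K562, U87 or U87WT tumor cells injected in Matrigel (200 μl) into the dorsal shoulder areas. [18F]STI-571, labeled by nucleophilic substitution, was given at 100 μCi/mouse i.v. MicroPET imaging was done at 30, 60 and 90 min, with images also shown at 60 and 120 min. Some mice were sacrificed at 60 or 90 min for tissue sampling and autoradiography.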

[2] = Drug uptake in human wild-type U87 cells incubated for 1 to 2 hrs measured after drug washout
[3] = Drug uptake in mouse digestive tract xenografted with human K562 cells expressing Bcr-Abl at 100 uCi, iv after 15 to 120 mins by PET analysis; type: ADME, organism-based; conditions: in vivo; procedure, shortened: as §1
[4] = Drug uptake in mouse right shoulder xenografted with human U87 cells at 100 uCi, iv after 15 to 120 mins by PET analysis; type: ADME, organism-based, U-87MG ATCC; conditions: in vivo, in the assay text read “U87WT cells” for “U87 cells”; procedure, shortened: as §1
[5] = Drug uptake in mouse digestive tract xenografted with human U87 cells at 100 uCi, iv after 15 to 120 mins by PET analysis; type: ADME, organism-based, U-87MG ATCC; conditions: in vivo; procedure, shortened: as §1
[6] = Drug uptake in human U87WT cells expressing human wild type c-KIT after 1 to 2 hrs; type: ADME, cell-based
Procedure, shortened: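 Cells were incubated with [18F]STI-571, and tracer accumulation and washout were measured at 1 and 2 h. U87WT cells were made by retroviral transduction of U87 cells with wild-type human c-KIT receptor. Specificity was tested by blocking with excess unlabelled STI-571.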

K562 [7] = experiment: Drug uptake in human K562 cells expressing Bcr-Abl after 30 to 210 mins in presence of unlabelled STI-571; type: ADME, cell-based
K562 [8] = experiment: Drug uptake in human K562 cells expressing Bcr-Abl incubated for 1 to 2 hrs measured after drug washout; type: ADME, cell-based
Tumour [9] = experiment: Drug uptake in tumor of mouse xenografted with human K562 cells expressing Bcr-Abl at 100 uCi, iv after 60 to 120 mins by PET analysis; type: ADME, organism-based, Neoplasm; conditions: in vivo; procedure, shortened: as §1
Liver [10] = experiment: Drug uptake in liver of mouse xenografted with human K562 cells expressing Bcr-Abl at 100 uCi, iv after 60 to 120 mins by PET analysis; type: ADME, organism-based; conditions: in vivo; procedure, shortened: as §1
Tumour [11] = experiment: Drug uptake in tumor of mouse xenografted with human U87 cells at 100 uCi, iv after 60 to 120 mins by PET analysis; type: ADME, organism-based, Neoplasm, U-87MG ATCC; conditions: in vivo; procedure, shortened: as §1
[12] = Drug uptake in mouse right shoulder xenografted with human K562 cells expressing Bcr-Abl at 100 uCi, iv after 15 to 120 mins by PET analysis; type: ADME, organism-based; conditions: in vivo; procedure, shortened: as §1
[13] = Drug uptake in mouse digestive tract xenografted with human U87WT cells expressing human wild type c-KIT at 100 uCi, iv after 15 to 120 mins by PET analysis; type: ADME, organism-based; conditions: in vivo; procedure, shortened: as §1
Intestine [14] = experiment: Drug uptake in intestine of mouse xenografted with human K562 cells expressing Bcr-Abl at 100 uCi, iv after 60 to 120 mins by PET analysis; type: ADME, organism-based; conditions: in vivo; procedure, shortened: as §1
Intestine [15] = experiment: Drug uptake in intestine of mouse xenografted with human U87 cells at 100 uCi, iv after 60 to 120 mins by PET analysis; type: ADME, organism-based, U-87MG ATCC; conditions: in vivo; procedure, shortened: as §1
Liver [16] = experiment: Drug uptake in liver of mouse xenografted with human U87 cells at 100 uCi, iv after 60 to 120 mins by PET analysis; type: ADME, organism-based, U-87MG ATCC; conditions: in vivo; procedure, shortened: as §1
Liver [17] = experiment: Drug uptake in liver of mouse xenografted with human U87WT cells expressing human wild type c-KIT at 100 uCi, iv after 60 to 120 mins by PET analysis; type: ADME, organism-based; conditions: in vivo; procedure, shortened: as §1
K562 [18] = experiment: Drug uptake in human K562 cells expressing Bcr-Abl after 1 to 2 hrs; type: ADME, cell-based
Intestine [19] = experiment: Drug uptake in intestine of mouse xenografted with human U87WT cells expressing human wild type c-KIT at 100 uCi, iv after 60 to 120 mins by PET analysis; type: ADME, organism-based; conditions: in vivo; procedure, shortened: as §1
K562 [20] = experiment: Drug uptake in human K562 cells expressing Bcr-Abl after 30 mins; type: ADME, cell-based; conditions: k562, 0.5 h
Tumour [21] = experiment: Drug uptake in tumor of mouse xenografted with human U87WT cells expressing human wild type c-KIT at 100 uCi, iv after 60 to 120 mins by PET analysis; type: ADME, organism-based, Neoplasm; conditions: in vivo; procedure, shortened: as §1
Bcr/Abl fusion protein = Bcr/Abl fusion protein (Homo sapiens, UniProt P00519); experiment: Inhibition of Bcr-Abl (unknown origin) phosphorylation by spectrophotometric assay; type: protein assay
Chain of Bcr/Abl fusion protein (P00519 whole entry, the tested form may be a part): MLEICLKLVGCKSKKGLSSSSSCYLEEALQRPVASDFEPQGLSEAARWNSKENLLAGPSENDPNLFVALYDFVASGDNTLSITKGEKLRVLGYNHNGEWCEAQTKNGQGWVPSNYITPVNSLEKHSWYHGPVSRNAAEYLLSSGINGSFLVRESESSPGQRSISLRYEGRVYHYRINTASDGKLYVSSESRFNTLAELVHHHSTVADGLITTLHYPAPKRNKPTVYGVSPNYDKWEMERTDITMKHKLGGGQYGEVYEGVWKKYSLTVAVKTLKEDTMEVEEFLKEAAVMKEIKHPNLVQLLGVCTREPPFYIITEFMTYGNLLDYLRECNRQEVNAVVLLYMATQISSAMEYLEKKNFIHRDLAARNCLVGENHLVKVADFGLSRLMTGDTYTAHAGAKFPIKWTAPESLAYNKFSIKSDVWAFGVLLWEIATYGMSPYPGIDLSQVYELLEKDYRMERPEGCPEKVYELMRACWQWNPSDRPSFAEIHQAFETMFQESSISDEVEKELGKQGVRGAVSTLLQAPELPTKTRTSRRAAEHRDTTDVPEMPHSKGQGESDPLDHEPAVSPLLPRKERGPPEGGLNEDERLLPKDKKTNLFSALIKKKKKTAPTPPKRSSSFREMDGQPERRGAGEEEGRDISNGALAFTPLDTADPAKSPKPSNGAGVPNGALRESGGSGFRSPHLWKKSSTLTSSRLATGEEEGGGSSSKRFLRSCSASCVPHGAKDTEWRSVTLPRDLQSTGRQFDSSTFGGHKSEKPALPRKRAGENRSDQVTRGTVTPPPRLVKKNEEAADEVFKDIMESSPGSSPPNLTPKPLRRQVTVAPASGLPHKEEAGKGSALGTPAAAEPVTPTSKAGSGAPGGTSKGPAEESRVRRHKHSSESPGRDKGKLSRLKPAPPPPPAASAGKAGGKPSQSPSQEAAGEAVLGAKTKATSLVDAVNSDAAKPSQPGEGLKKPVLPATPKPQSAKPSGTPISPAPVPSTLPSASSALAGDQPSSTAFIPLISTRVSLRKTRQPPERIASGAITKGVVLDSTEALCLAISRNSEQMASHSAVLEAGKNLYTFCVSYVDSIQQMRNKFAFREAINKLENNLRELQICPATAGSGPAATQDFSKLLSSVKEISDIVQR
Chain of Bcr/Abl fusion protein (P11274 whole entry, further chain, the tested form may be a part): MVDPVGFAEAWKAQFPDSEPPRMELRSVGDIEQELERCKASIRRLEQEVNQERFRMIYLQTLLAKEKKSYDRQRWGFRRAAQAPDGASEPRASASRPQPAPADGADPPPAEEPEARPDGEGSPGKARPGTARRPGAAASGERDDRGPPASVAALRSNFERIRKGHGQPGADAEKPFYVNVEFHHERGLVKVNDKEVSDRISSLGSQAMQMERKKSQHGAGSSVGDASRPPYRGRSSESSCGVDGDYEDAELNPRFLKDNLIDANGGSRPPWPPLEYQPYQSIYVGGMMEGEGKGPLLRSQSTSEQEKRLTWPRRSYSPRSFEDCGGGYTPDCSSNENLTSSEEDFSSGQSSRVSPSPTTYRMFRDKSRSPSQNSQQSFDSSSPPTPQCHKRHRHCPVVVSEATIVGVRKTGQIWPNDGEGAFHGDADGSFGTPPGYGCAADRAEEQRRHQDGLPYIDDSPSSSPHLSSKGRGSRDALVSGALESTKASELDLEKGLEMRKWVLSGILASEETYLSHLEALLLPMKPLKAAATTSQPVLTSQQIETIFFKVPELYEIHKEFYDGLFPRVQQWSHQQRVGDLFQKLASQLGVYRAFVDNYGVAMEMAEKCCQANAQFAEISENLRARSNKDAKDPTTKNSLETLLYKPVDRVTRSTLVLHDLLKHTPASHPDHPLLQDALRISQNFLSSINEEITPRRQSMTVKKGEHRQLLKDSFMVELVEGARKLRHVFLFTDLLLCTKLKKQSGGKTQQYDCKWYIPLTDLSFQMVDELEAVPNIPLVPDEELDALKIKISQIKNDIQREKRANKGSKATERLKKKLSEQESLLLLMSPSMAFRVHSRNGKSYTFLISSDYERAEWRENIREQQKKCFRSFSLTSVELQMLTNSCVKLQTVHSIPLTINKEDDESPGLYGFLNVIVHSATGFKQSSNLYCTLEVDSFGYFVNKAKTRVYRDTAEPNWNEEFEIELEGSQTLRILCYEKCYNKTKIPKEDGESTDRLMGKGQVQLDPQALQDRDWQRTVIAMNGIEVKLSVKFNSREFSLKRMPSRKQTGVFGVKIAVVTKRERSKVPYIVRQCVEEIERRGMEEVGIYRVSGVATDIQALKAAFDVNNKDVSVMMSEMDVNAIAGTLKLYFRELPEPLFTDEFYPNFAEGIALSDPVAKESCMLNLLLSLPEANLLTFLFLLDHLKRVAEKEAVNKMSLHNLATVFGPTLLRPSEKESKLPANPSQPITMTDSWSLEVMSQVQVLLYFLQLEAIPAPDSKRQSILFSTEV

Intestine [22] = experiment: Drug uptake in intestine of mouse xenografted with human U87WT cells expressing human wild type c-KIT after 45 mins by PET analysis; type: ADME, tissue-based; conditions: in vivo, 0.75 h
Mus musculus = experiment: Drug uptake in mouse xenografted with human K562 cells expressing Bcr-Abl after 45 mins by PET analysis; type: ADME, organism-based; conditions: in vivo, 0.75 h
Intestine [23] = experiment: Drug uptake in intestine of mouse xenografted with human U87 cells after 45 mins by PET analysis; type: ADME, U-87MG ATCC; conditions: in vivo, 0.75 h

In the case of `Cc1ccc(NC(=O)c2ccc(CN3CCN(CC[18F])CC3)cc2)cc1Nc1nccc(-c2cccnc2)n1`, the Drug uptake [1] is reported as “Active”, the Drug uptake [2] is reported as “Not Active” and the Drug uptake [3] is reported as “Active”. The Drug uptake [4] was “Active”, the Drug uptake [5] was “Active” and the Drug uptake [6] was “Not Active”. For the same compound, the Drug uptake (K562 [7]) was “Not Active”, the Drug uptake (K562 [8]) was “Active” and the Drug uptake (Tumour [9]) was “Active”. The Drug uptake (Liver [10]) was “Active”, the Drug uptake (Tumour [11]) was “Active” and the Drug uptake [12] was “Active”. The Drug uptake [13] was “Active”, the Drug uptake (Intestine [14]) was “Active” and the Drug uptake (Intestine [15]) was “Active”. The Drug uptake (Liver [16]) was “Active”, the Drug uptake (Liver [17]) was “Active” and the Drug uptake (K562 [18]) was “Active”. The Drug uptake (Intestine [19]) was “Active”, the Drug uptake (K562 [20]) was “Active” and the Drug uptake (Tumour [21]) was “Active”.

`Cc1ccc(NC(=O)c2ccc(CN3CCN(CCF)CC3)cc2)cc1Nc1nccc(-c2cccnc2)n1` gave an IC50 (Bcr/Abl fusion protein) of 1.38 µM.

With `OC[C@H]1O[C@@H](O)[C@H]([18F])[C@@H](O)[C@@H]1O` [FLUDEOXYGLUCOSE-F18] the Drug uptake (Intestine [22]) was “Active”, the Drug uptake (Mus musculus) was “Active” and the Drug uptake (Intestine [23]) was “Active”.

Work on `Cc1ccc(NC(=O)c2ccc(CN3CCN(Cc4ccc(I)cc4)CC3)cc2)cc1Nc1nccc(-c2cccnc2)n1` yielded an IC50 (Bcr/Abl fusion protein) of 0.739 µM.

Work on `Cc1ccc(NC(=O)c2ccc(CN3CCN(CCO)CC3)cc2)cc1Nc1nccc(-c2cccnc2)n1` yielded an IC50 (Bcr/Abl fusion protein) of 7.08 µM.

Source: ChEMBL document CHEMBL3098000, “Imatinib analogs as potential agents for PET imaging of Bcr-Abl and c-KIT expression at a kinase level” (Bioorg Med Chem, 2014)
